Published values of several laboratories.

Compound	test system	conditions	endpoint	value
CN(C)C(=O)c1cc2cnc(Nc3ccc(N4CCNCC4)cn3)nc2n1C1CCCC1	human, plasma	oral, multiple doses, steady state, patients	CL/F	343 mL/min
CN1CCC(COc2cnc(-c3cccc(Cn4nc(-c5cccc(C#N)c5)ccc4=O)c3)nc2)CC1	human, plasma	intravenous, single dose	clearance	~3 mL/min/kg
OC[C@H]1O[C@@H](c2cc(Cc3ccc(C4CC4)cc3)c(Cl)c3c2CCO3)[C@H](O)[C@@H](O)[C@@H]1O	human, plasma	oral, 0.3 mg, single dose, fed, healthy volunteers	CL/F	173 mL/min
N#Cc1cccc(-c2ccc3ncc(-c4cc(F)cc(F)c4)c(N4CCC(N)CC4)c3c2)c1O	human, plasma	intravenous, 50 µg	clearance	85 mL/min
C[C@@H](Oc1ccc(S(C)(=O)=O)cc1C(=O)N1C[C@@H]2C[C@]2(c2cc(C(F)(F)F)on2)C1)C(F)(F)F	human, plasma	oral, 10 mg, single dose, fed	CL/F	73.1 mL/min
COc1ccc(F)cc1C(=O)NCc1ccc(-c2nn([C@@H](C)C(F)(F)F)c(N)c2C(N)=O)cc1	male human, urine	oral, 200 mg	renal clearance	4.83 mL/min
CC(C)C[C@H](NC(=O)[C@H](CC(C)C)NC(=O)[C@H](Cc1c[nH]c2ccccc12)NC(=O)[C@H](CCC(=O)O)NC(=O)[C@@H](NC(=O)[C@H](Cc1ccccc1)NC(=O)[C@H](CCC(=O)O)NC(=O)[C@H](CCCCNC(=O)COCCOCCNC(=O)COCCOCCNC(=O)CC[C@H](NC(=O)CCCCCCCCCCCCCCCCCCC(=O)O)C(=O)O)NC(=O)[C@H](C)NC(=O)[C@H](CCCCN)NC(=O)[C@H](CCCCN)NC(=O)[C@H](CCC(=O)O)NC(=O)[C@H](CC(=O)O)NC(=O)[C@H](CC(C)C)NC(=O)[C@H](Cc1ccc(O)cc1)NC(=O)[C@H](CCCCN)NC(=O)[C@H](CO)NC(=O)[C@H](Cc1ccc(O)cc1)NC(=O)[C@H](CC(=O)O)NC(=O)[C@H](CO)NC(=O)[C@@H](NC(=O)[C@H](Cc1ccccc1)NC(=O)[C@@H](NC(=O)CNC(=O)[C@H](CCC(N)=O)NC(=O)C(C)(C)NC(=O)[C@@H](N)Cc1c[nH]cn1)[C@@H](C)O)[C@@H](C)O)C(C)C)C(=O)N[C@@H](CCC(=O)O)C(=O)NCC(=O)NCC(=O)N1CCC[C@H]1C(=O)N[C@@H](CO)C(=O)N[C@@H](CO)C(=O)NCC(N)=O	human, plasma	subcutaneous, 16 mg, multiple doses, once daily, steady state, patients	CL/F	0.333 mL/min
C=CC(=O)NC1CCN(c2ncc3ncnc(Nc4ccc(Oc5ccc6c(c5)ncn6C)c(C)c4)c3n2)CC1	male human, plasma	intravenous, 100 µg, single dose, healthy volunteers	clearance	106 mL/min
CC(C)n1c(C2CCNCC2)nc2c([N+](=O)[O-])c(Br)c(Br)cc21	human, urine	oral, 75 mg, single dose	renal clearance	13.7 mL/min
COc1ccc2c(c1)CN(C(=O)CCN1CCC(Cc3ccccc3)CC1)CC[S@@+]2[O-]	male human, plasma	intravenous, 0.4 mg/kg, healthy volunteers	clearance	162 mL/min
